Source: ChEMBL document CHEMBL1156767, “Indol-3-ylcycloalkyl ketones: effects of N1 substituted indole side chain variations on CB(2) cannabinoid receptor activity” (J Med Chem, 2010)

biological target: T1, Cannabinoid receptor 2 (Homo sapiens, UniProt P34972); assay: Displacement of [3H]CP-55940 from human recombinant CB2 receptor expressed in HEK293 cells; format: cell-based; details: hek293
T1 sequence (P34972 whole entry): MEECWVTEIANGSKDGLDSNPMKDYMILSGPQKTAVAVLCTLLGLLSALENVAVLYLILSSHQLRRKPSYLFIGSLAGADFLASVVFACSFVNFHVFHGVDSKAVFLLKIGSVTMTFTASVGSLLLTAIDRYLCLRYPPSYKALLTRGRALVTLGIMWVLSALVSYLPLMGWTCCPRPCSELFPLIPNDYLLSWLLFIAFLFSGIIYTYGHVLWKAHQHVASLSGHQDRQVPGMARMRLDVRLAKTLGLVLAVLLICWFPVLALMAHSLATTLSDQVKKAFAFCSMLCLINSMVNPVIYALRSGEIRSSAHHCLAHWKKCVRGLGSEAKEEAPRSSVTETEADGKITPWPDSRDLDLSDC

SMILES | pKi
CC1(C(=O)c2cn(CCN3CCOCC3)c3ccccc23)CC1(Cl)Cl (stereo not drawn) | < 6
CC1(C)C(C(=O)c2cn(C(=O)CC3CCOCC3)c3ccccc23)C1(C)C | < 6
CN1CCC(CCn2cc(C(=O)C3C(C)(C)C3(C)C)c3ccccc32)CC1 | < 6
CC1(C)C(C(=O)c2cn(CCN3CCNCC3)c3ccccc23)C1(C)C | < 6
CC1(C)C(C(=O)c2cn(CCC(=O)O)c3ccccc23)C1(C)C | < 6
CN1CCCC1CCn1cc(C(=O)C2C(C)(C)C2(C)C)c2ccccc21 (stereo not drawn) | < 6
CC1(C)C(C(=O)c2cn(CCCN3CCOCC3)c3ccccc23)C1(C)C | < 6
CC1(C)C(C(=O)c2cn(CCC3CCNCC3)c3ccccc23)C1(C)C | < 6
CN1CCN(CCn2cc(C(=O)C3C(C)(C)C3(C)C)c3ccccc32)CC1 | < 6
CC1(C)C(C(=O)c2cn(CCN)c3ccccc23)C1(C)C | < 6
CN1CCCCC1Cn1cc(C(=O)c2cc([N+](=O)[O-])ccc2I)c2ccccc21 (stereo not drawn) | 7.94

same assay, conditions: hek293; read-out: Ki

SMILES | Ki
O=C(c1cn(CCN2CCOCC2)c2ccccc12)C1CCCC1 | > 1000 nM
O=C(c1cn(CCN2CCOCC2)c2ccccc12)C1CCC1 | > 1000 nM

same assay, conditions: read-out: Ki

SMILES | Ki
CC1(C(=O)c2cn(CCN3CCOCC3)c3ccccc23)CC1(Cl)Cl (stereo not drawn) | > 1000 nM
CC1(C)C(C(=O)c2cn(C(=O)CC3CCOCC3)c3ccccc23)C1(C)C | > 1000 nM
COCCn1cc(C(=O)C2C(C)(C)C2(C)C)c2ccccc21 | 3.1 nM
COCCCn1cc(C(=O)C2C(C)(C)C2(C)C)c2ccccc21 | 1.3 nM
CC1(C)C(C(=O)c2cn(CCN3CCCC3=O)c3ccccc23)C1(C)C | 55 nM
CC1(C)C(C(=O)c2cn(C[C@H]3CCCO3)c3ccccc23)C1(C)C | 3.8 nM
CC1(C)C(C(=O)c2cn(CCO)c3ccccc23)C1(C)C | 56 nM
CC1(C)C(C(=O)c2cn(CCC(N)=O)c3ccccc23)C1(C)C | 220 nM
CC1(C)C(C(=O)c2cn(Cc3ccncc3)c3ccccc23)C1(C)C | 3.7 nM
CCCCn1cc(C(=O)C2C(C)(C)C2(C)C)c2ccccc21 | 2 nM
CN1CCC(CCn2cc(C(=O)C3C(C)(C)C3(C)C)c3ccccc32)CC1 | > 1000 nM
CC1(C)C(C(=O)c2cn(CCCCCO)c3ccccc23)C1(C)C | 0.71 nM
CC1(C)C(C(=O)c2cn(CCC3CCOCC3)c3ccccc23)C1(C)C | 2.8 nM
O=C(c1cn(CCN2CCOCC2)c2ccccc12)C1CCCCCC1 | 11 nM
CC1(C)C(C(=O)c2cn(Cc3ccccc3)c3ccccc23)C1(C)C | 8.2 nM
CC1(C)C(C(=O)c2cn(CCN3CCNCC3)c3ccccc23)C1(C)C | > 1000 nM
CC1(C)C(C(=O)c2cn(CCC(=O)O)c3ccccc23)C1(C)C | > 1000 nM
CN1CCCC1CCn1cc(C(=O)C2C(C)(C)C2(C)C)c2ccccc21 (stereo not drawn) | > 1000 nM
CC1(C)C(C(=O)c2cn(CCCN3CCOCC3)c3ccccc23)C1(C)C | > 1000 nM
CC1(C)C(C(=O)c2cn(CCC3CCNCC3)c3ccccc23)C1(C)C | > 1000 nM
CN1CCN(CCn2cc(C(=O)C3C(C)(C)C3(C)C)c3ccccc32)CC1 | > 1000 nM
CC1(C)C(C(=O)c2cn(CCN)c3ccccc23)C1(C)C | > 1000 nM

same assay, conditions: read-out: pKi (converted)

SMILES | Ki
O=C(c1cn(CCN2CCOCC2)c2ccccc12)C1CCCC1 | > 1000 nM
CC1(C)C(C(=O)c2cn(CCN3CCCC3=O)c3ccccc23)C1(C)C | 53.7 nM
O=C(c1cn(CCN2CCOCC2)c2ccccc12)C1CCC1 | > 1000 nM

biological target: Cannabinoid receptor 1 (Homo sapiens, UniProt P21554); assay: Displacement of [3H]CP-55940 from human recombinant CB1 receptor expressed in CHO cells; format: cell-based; details: read-out: Ki
Sequence (P21554 whole entry): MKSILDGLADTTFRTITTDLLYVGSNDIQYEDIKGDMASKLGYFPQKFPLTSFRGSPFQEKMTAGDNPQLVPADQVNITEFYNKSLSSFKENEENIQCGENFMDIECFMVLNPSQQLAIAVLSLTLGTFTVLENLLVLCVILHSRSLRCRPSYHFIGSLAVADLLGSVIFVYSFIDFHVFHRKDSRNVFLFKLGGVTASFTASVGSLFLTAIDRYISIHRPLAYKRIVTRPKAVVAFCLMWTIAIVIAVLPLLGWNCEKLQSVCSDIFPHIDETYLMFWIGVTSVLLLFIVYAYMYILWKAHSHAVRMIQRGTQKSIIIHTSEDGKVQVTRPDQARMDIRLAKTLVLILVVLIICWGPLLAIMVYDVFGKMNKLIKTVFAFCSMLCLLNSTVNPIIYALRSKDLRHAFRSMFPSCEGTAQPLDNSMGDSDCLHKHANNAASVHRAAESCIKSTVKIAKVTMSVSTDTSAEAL

SMILES | Ki
CC1(C(=O)c2cn(CCN3CCOCC3)c3ccccc23)CC1(Cl)Cl (stereo not drawn) | > 10000 nM
CC1(C)C(C(=O)c2cn(C(=O)CC3CCOCC3)c3ccccc23)C1(C)C | > 10000 nM
COCCn1cc(C(=O)C2C(C)(C)C2(C)C)c2ccccc21 | 710 nM
O=C(c1cn(CCN2CCOCC2)c2ccccc12)C1CCCC1 | > 10000 nM
COCCCn1cc(C(=O)C2C(C)(C)C2(C)C)c2ccccc21 | 660 nM
CC1(C)C(C(=O)c2cn(CCN3CCCC3=O)c3ccccc23)C1(C)C | > 10000 nM
CC1(C)C(C(=O)c2cn(C[C@H]3CCCO3)c3ccccc23)C1(C)C | 720 nM
CC1(C)C(C(=O)c2cn(CCO)c3ccccc23)C1(C)C | > 10000 nM
CC1(C)C(C(=O)c2cn(CCC(N)=O)c3ccccc23)C1(C)C | > 10000 nM
CC1(C)C(C(=O)c2cn(Cc3ccncc3)c3ccccc23)C1(C)C | 48 nM
CCCCn1cc(C(=O)C2C(C)(C)C2(C)C)c2ccccc21 | 91 nM
CN1CCC(CCn2cc(C(=O)C3C(C)(C)C3(C)C)c3ccccc32)CC1 | > 10000 nM
O=C(c1cn(CCN2CCOCC2)c2ccccc12)C1CCC1 | > 10000 nM
CC1(C)C(C(=O)c2cn(CCCCCO)c3ccccc23)C1(C)C | 680 nM
CC1(C)C(C(=O)c2cn(CCC3CCOCC3)c3ccccc23)C1(C)C | 92 nM
O=C(c1cn(CCN2CCOCC2)c2ccccc12)C1CCCCCC1 | 362 nM
CC1(C)C(C(=O)c2cn(Cc3ccccc3)c3ccccc23)C1(C)C | 210 nM
CC1(C)C(C(=O)c2cn(CCN3CCNCC3)c3ccccc23)C1(C)C | > 10000 nM
CC1(C)C(C(=O)c2cn(CCC(=O)O)c3ccccc23)C1(C)C | > 10000 nM
CN1CCCC1CCn1cc(C(=O)C2C(C)(C)C2(C)C)c2ccccc21 (stereo not drawn) | > 10000 nM
CC1(C)C(C(=O)c2cn(CCCN3CCOCC3)c3ccccc23)C1(C)C | > 10000 nM
CC1(C)C(C(=O)c2cn(CCC3CCNCC3)c3ccccc23)C1(C)C | > 10000 nM
CN1CCN(CCn2cc(C(=O)C3C(C)(C)C3(C)C)c3ccccc32)CC1 | 2150 nM
CC1(C)C(C(=O)c2cn(CCN)c3ccccc23)C1(C)C | > 10000 nM

organism: Homo sapiens; assay: Selectivity ratio of Ki for human recombinant CB1 receptor to Ki for human recombinant CB2 receptor; details: not given
Summary of the method: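 Membranes were from HEK cells stably expressing human CB2 and CHO cells stably expressing human CB1. Competition was run against 0.5 nM [3H]CP-55,940 in 50 mM Tris-HCl pH 7.4, 2.5 mM EDTA, 5 mM MgCl2, 0.05% fatty-acid-free BSA, for 90 min at 30 °C, then filtered. Nonspecific binding was set with 10 μM unlabeled CP-55,940. Ki came from one-site fits. Mean ± SEM, ≥3 experiments in duplicate.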

SMILES | Ratio Ki
COCCn1cc(C(=O)C2C(C)(C)C2(C)C)c2ccccc21 | 229
COCCCn1cc(C(=O)C2C(C)(C)C2(C)C)c2ccccc21 | 508
CC1(C)C(C(=O)c2cn(CCN3CCCC3=O)c3ccccc23)C1(C)C | > 182
CC1(C)C(C(=O)c2cn(C[C@H]3CCCO3)c3ccccc23)C1(C)C | 189
CC1(C)C(C(=O)c2cn(CCO)c3ccccc23)C1(C)C | > 179
CC1(C)C(C(=O)c2cn(Cc3ccncc3)c3ccccc23)C1(C)C | 13
CCCCn1cc(C(=O)C2C(C)(C)C2(C)C)c2ccccc21 | 46
CC1(C)C(C(=O)c2cn(CCCCCO)c3ccccc23)C1(C)C | 958
CC1(C)C(C(=O)c2cn(CCC3CCOCC3)c3ccccc23)C1(C)C | 33
O=C(c1cn(CCN2CCOCC2)c2ccccc12)C1CCCCCC1 | 33
CC1(C)C(C(=O)c2cn(Cc3ccccc3)c3ccccc23)C1(C)C | 26
CN1CCCCC1Cn1cc(C(=O)c2cc([N+](=O)[O-])ccc2I)c2ccccc21 (stereo not drawn) | 110

biological target: T1, Cannabinoid receptor 2; assay: Agonist activity at human recombinant CB2 receptor expressed in HEK293 cells coexpressing Galphaq/o5 assessed as calcium mobilization by FLIPR assay; format: functional, cell-based; details: not given
Summary of the method: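 HEK cells stably coexpressing human CB2 and chimeric Gαq/o5 were seeded at 75 000 cells/well the day before and loaded with no-wash calcium dye. Mean ± SEM, ≥3 experiments in duplicate.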

SMILES | EC50
CC1(C(=O)c2cn(CCN3CCOCC3)c3ccccc23)CC1(Cl)Cl (stereo not drawn) | 716 nM
COCCn1cc(C(=O)C2C(C)(C)C2(C)C)c2ccccc21 | 14 nM
O=C(c1cn(CCN2CCOCC2)c2ccccc12)C1CCCC1 | 819 nM
COCCCn1cc(C(=O)C2C(C)(C)C2(C)C)c2ccccc21 | 26 nM
CC1(C)C(C(=O)c2cn(CCN3CCCC3=O)c3ccccc23)C1(C)C | 55 nM
CC1(C)C(C(=O)c2cn(C[C@H]3CCCO3)c3ccccc23)C1(C)C | 11 nM
CC1(C)C(C(=O)c2cn(CCO)c3ccccc23)C1(C)C | 440 nM
CC1(C)C(C(=O)c2cn(CCC(N)=O)c3ccccc23)C1(C)C | 294 nM
CC1(C)C(C(=O)c2cn(Cc3ccncc3)c3ccccc23)C1(C)C | 30 nM
CCCCn1cc(C(=O)C2C(C)(C)C2(C)C)c2ccccc21 | 5 nM
O=C(c1cn(CCN2CCOCC2)c2ccccc12)C1CCC1 | > 10000 nM
CC1(C)C(C(=O)c2cn(CCCCCO)c3ccccc23)C1(C)C | 11 nM
CC1(C)C(C(=O)c2cn(CCC3CCOCC3)c3ccccc23)C1(C)C | 15 nM
O=C(c1cn(CCN2CCOCC2)c2ccccc12)C1CCCCCC1 | 31 nM
CC1(C)C(C(=O)c2cn(Cc3ccccc3)c3ccccc23)C1(C)C | 93 nM
CC1(C)C(C(=O)c2cn(CCN3CCNCC3)c3ccccc23)C1(C)C | 2200 nM
CC1(C)C(C(=O)c2cn(CCCN3CCOCC3)c3ccccc23)C1(C)C | 1520 nM
CC1(C)C(C(=O)c2cn(CCN)c3ccccc23)C1(C)C | > 10000 nM

biological target: T1, Cannabinoid receptor 2; assay: Agonist activity at human recombinant CB2 receptor expressed in HEK293 cells coexpressing Galphaq/o5 assessed as calcium mobilization by FLIPR assay relative to CP-55940; format: functional, cell-based; details: not given
Summary of the method: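 HEK cells stably coexpressing human CB2 and chimeric Gαq/o5 were seeded at 75 000 cells/well the day before and loaded with no-wash calcium dye. […] Mean ± SEM, ≥3 experiments in duplicate.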

SMILES | Activity
CC1(C(=O)c2cn(CCN3CCOCC3)c3ccccc23)CC1(Cl)Cl (stereo not drawn) | 33%
COCCn1cc(C(=O)C2C(C)(C)C2(C)C)c2ccccc21 | 117%
O=C(c1cn(CCN2CCOCC2)c2ccccc12)C1CCCC1 | 35%
COCCCn1cc(C(=O)C2C(C)(C)C2(C)C)c2ccccc21 | 108%
CC1(C)C(C(=O)c2cn(CCN3CCCC3=O)c3ccccc23)C1(C)C | 97%
CC1(C)C(C(=O)c2cn(C[C@H]3CCCO3)c3ccccc23)C1(C)C | 99%
CC1(C)C(C(=O)c2cn(CCO)c3ccccc23)C1(C)C | 85%
CC1(C)C(C(=O)c2cn(CCC(N)=O)c3ccccc23)C1(C)C | 107%
CC1(C)C(C(=O)c2cn(Cc3ccncc3)c3ccccc23)C1(C)C | 99%
CCCCn1cc(C(=O)C2C(C)(C)C2(C)C)c2ccccc21 | 102%
CC1(C)C(C(=O)c2cn(CCCCCO)c3ccccc23)C1(C)C | 79%
CC1(C)C(C(=O)c2cn(CCC3CCOCC3)c3ccccc23)C1(C)C | 90%
O=C(c1cn(CCN2CCOCC2)c2ccccc12)C1CCCCCC1 | 48%
CC1(C)C(C(=O)c2cn(Cc3ccccc3)c3ccccc23)C1(C)C | 59%
CC1(C)C(C(=O)c2cn(CCN3CCNCC3)c3ccccc23)C1(C)C | 30%
CC1(C)C(C(=O)c2cn(CCCN3CCOCC3)c3ccccc23)C1(C)C | 56%
